Measurements published in ChEMBL document CHEMBL1144880, “Identification of phenylisoxazolines as novel and viable antibacterial agents active against Gram-positive pathogens” (J Med Chem, 2003).
In brackets after ≈: the same amount, converted by molar mass.

Assays:
[1] = system: Staphylococcus epidermidis; test: In vitro minimum inhibitory concentration (MIC) against Staphylococcus epidermidis UC12084; type: functional
Procedure, shortened: (§1)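 MIC determined by standard broth microdilution, defined as the lowest drug concentration (µg/mL) inhibiting visible growth.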

[2] = system: Staphylococcus aureus; test: In vitro minimum inhibitory concentration (MIC) against Staphylococcus aureus UC9213; type: functional; procedure, shortened: as §1
[3] = system: Haemophilus influenzae; test: In vitro minimum inhibitory concentration (MIC) against Haemophilus influenzae UC30063; type: functional; procedure, shortened: as §1
[4] = system: Enterococcus faecalis; test: In vitro minimum inhibitory concentration (MIC) against Enterococcus faecalis UC9217; type: functional; procedure, shortened: as §1
[5] = system: Mus musculus; test: In Vivo effective dose required for antibacterial activity in a systemic mouse infection model (SMIM) upon peroral administration against Staphylococcus aureus UC9213; type: functional; details: po
Procedure, shortened: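 Compound was given orally at 1 and 5 h after infection. Deaths were monitored for at least 6 days, and ED50 (dose curing 50% of mice) was calculated by probit analysis.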

[6] = system: Escherichia coli; test: In vitro minimum inhibitory concentration (MIC) against Escherichia coli UC6674; type: functional; procedure, shortened: as §1
[7] = system: Staphylococcus aureus; test: In vitro minimum inhibitory concentration (MIC) against Staphylococcus aureus UC12673; type: functional; procedure, shortened: as §1
[8] = system: Streptococcus pneumoniae; test: In vitro minimum inhibitory concentration (MIC) against Streptococcus pneumoniae UC9912; type: functional; procedure, shortened: as §1
[9] = system: Moraxella catarrhalis; test: In vitro minimum inhibitory concentration (MIC) against Moraxella catarrhalis UC30610; type: functional; procedure, shortened: as §1
[10] = Absolute oral bioavailability in Male Sprague-Dawley Rat (49.4 mg/kg po); type: ADME, organism-based; details: in vivo
Procedure, shortened: (§2)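 Male Sprague-Dawley rats dosed intravenously or orally. Intact compound measured in plasma by HPLC-UV after protein-precipitation sample preparation. Half-life reported as harmonic mean apparent terminal disposition half-life. Bioavailability is absolute oral bioavailability. Some comparator values are archival data.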

[11] = Harmonic mean apparent terminal disposition half-life [t1/2beta (h)] in Male Sprague-Dawley Rat at dose 10.1 (mg/kg iv); type: ADME, organism-based; details: in vivo, read-out: T1/2 beta (converted); procedure, shortened: as §2
[12] = Volume distribution in Male Sprague-Dawley Rat (10.1 mg/kg iv); type: ADME, organism-based; details: in vivo, read-out: Vss
Procedure, shortened: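 Male Sprague-Dawley rats given the compound intravenously. Intact compound in plasma was measured by HPLC-UV after protein-precipitation sample preparation.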

[13] = Harmonic mean apparent terminal disposition half-life [t1/2beta (h)] in Male Sprague-Dawley Rat at dose 49.4 (mg/kg po); type: ADME, organism-based; details: in vivo, read-out: T1/2 beta (converted); procedure, shortened: as §2
[14] = Plasma clearance in Male Sprague-Dawley Rat (49.4 mg/kg po); type: ADME, organism-based; procedure, shortened: as §2
[15] = organism: Rattus norvegicus; test: Compound was evaluated for metabolic stability via In vitro Rat 5E6 cell at 50 uM concentration; type: functional
[16] = Tmax value in Male Sprague-Dawley Rat at dose 49.4 (mg/kg po) [tmax (h)]; type: ADME, organism-based; details: in vivo; procedure, shortened: as §2
[17] = Cmax value in Male Sprague-Dawley Rat at dose 49.4 (mg/kg po); type: ADME, organism-based; parameters: dose 49.4 mg/kg, route oral; details: in vivo; procedure, shortened: as §2
[18] = Cmax value in Male Sprague-Dawley Rat at dose 10.1 (mg/kg iv); type: ADME, organism-based; parameters: dose 10.1 mg/kg, route intravenous; details: in vivo; procedure, shortened: as §2
[19] = organism: Homo sapiens; test: Compound was evaluated for metabolic stability via In vitro Human 5E6 cell at 25 uM concentration; type: functional
[20] = Absolute oral bioavailability in Male Sprague-Dawley Rat (10.1 mg/kg iv); type: ADME, organism-based; details: in vivo; procedure, shortened: as §2
[21] = Plasma clearance in Male Sprague-Dawley Rat (10.1 mg/kg iv); type: ADME, organism-based; procedure, shortened: as §2

MIC [1] [µg/mL] | MIC [2] [µg/mL] | MIC [3] [µg/mL] | MIC [4] [µg/mL] | MIC [6] [µg/mL] | MIC [7] [µg/mL] | MIC [8] [µg/mL] | MIC [9] [µg/mL] | SMILES | ED50 [5] [mg/kg] | also measured
0.5 (≈ 1.26 µM) | 2 (≈ 5.05 µM) | 16 (≈ 40.4 µM) | 2 (≈ 5.05 µM) | > 16 | 1 (≈ 2.52 µM) | 0.5 (≈ 1.26 µM) | 8 (≈ 20.2 µM) | CC(=O)NC[C@H]1CC(c2cc(F)c(N3CCN(C(=O)CO)CC3)c(F)c2)=NO1 | 5 | 
0.25 (≈ 0.703 µM) | 1 (≈ 2.81 µM) | 16 (≈ 45 µM) | 1 (≈ 2.81 µM) | > 16 | 1 (≈ 2.81 µM) | 0.25 (≈ 0.703 µM) | 2 (≈ 5.63 µM) | C/C(S)=N/C[C@H]1CC(c2cc(F)c(N3CCOCC3)c(F)c2)=NO1 | > 20 | 
1 (≈ 2.64 µM) | 4 (≈ 10.6 µM) | > 16 | 4 (≈ 10.6 µM) | > 16 | 4 (≈ 10.6 µM) | 1 (≈ 2.64 µM) | 8 (≈ 21.1 µM) | CC(=O)NC[C@H]1CC(c2ccc(N3CCN(C(=O)CO)CC3)c(F)c2)=NO1 | 9.1 | bioavailability [10]: 86%; half-life [11]: 36.6 min; Vd [12]: 0.95 L/kg; half-life [13]: 42 min; CL/F [14]: 30.8 mL/min/kg; Remaining at 40 min [15]: 100%; Tmax [16]: 150 min; Cmax [17]: 6170 ng/mL; Cmax [18]: 17700 ng/mL; Remaining at 40 min [19]: 101%; bioavailability [20]: 100%; clearance [21]: 26.2 mL/min/kg
1 (≈ 2.8 µM) | 2 (≈ 5.6 µM) | > 16 | 4 (≈ 11.2 µM) | > 16 | 2 (≈ 5.6 µM) | 0.5 (≈ 1.4 µM) | 8 (≈ 22.4 µM) | CC(=O)NC[C@H]1CC(c2ccc(C3=CCN(C(=O)CO)CC3)cc2)=NO1 | 6 | 
